This note sets out measurements from ChEMBL document CHEMBL1142491, “Linking bisphosphonates to the free amino groups in fluoroquinolones: preparation of osteotropic prodrugs for the prevention of osteomyelitis” (J Med Chem, 2008).

Molecules are shown by their SMILES. Values after ≈ are worked out from the molar mass of the structure shown. Active and inactive are the calls of the source. The rule behind the calls is not given here.

In data set [1] the test system is Staphylococcus aureus. The experiment in a line: Antibacterial activity against Staphylococcus aureus ATCC 13709 after 24 hrs by microdilution method. The following applies: ATCC 13709, 24 h. Type of data set: functional. Summed up:
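MIC by broth microdilution per CLSI guidelines (M7 A7) against S. aureus ATCC 13709.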
In general terms: Broth dilution looks for growth in wells or tubes with falling amounts of substance.

In another data set the test system is Bone. Description: Binding affinity to bone assessed as drug level bound to cattle bone meal powder by fluorescence assay. The following applies: Bos taurus; Bone element. On the set-up: concentration or dose not given beside the values. The class given is tissue-based. Summed up:
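Compound dissolved in PBS, added at 1 mg/mL final to bone meal powder slurry (10 mg/mL in PBS), 37 °C for 1 h. Spun 13 000 rpm 2 min. Bound amount taken as input minus amount in supernatant, measured by fluorescence. Limit of detection 0.01%.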

Data set [2] can be described thus: Stability in phosphate buffer saline assessed as amount of parent drug released from cattle bone meal powder over 24 hrs. Type of data set: ADME. Summed up:
(§1)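 Washed bone powder carrying bound prodrug resuspended in PBS or 50% (v/v in PBS) human or rat serum, 24 h at 37 °C, then centrifuged. Supernatant extracted with 5 volumes methanol (15 min vortex), spun, dried, redissolved in PBS. Released fluoroquinolone quantified by fluorescence. Limit of detection 0.01%.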

Data set [3] deals with Serum. Description: Stability in 50% rat serum assessed as amount of parent drug released from cattle bone meal powder over 24 hrs. The class given is ADME, cell-free. The method in brief: as §1
Data set [4] relates to Serum. The experiment in a line: Stability in 50% human serum assessed as amount of parent drug released from cattle bone meal powder over 24 hrs. The class given is ADME, cell-free. The method in brief: as §1
Data set [5] has as its system Staphylococcus aureus. Description: Protective effect against Staphylococcus aureus ATCC 13709-induced bone infection in CD rat at 20 mg/kg, iv administered as single dose 2 days before bacterial challenge. Type of data set: functional, organism-based. On the set-up: dose 20 mg/kg. Summed up:
(§2)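 S. aureus ATCC 13709 inoculum from frozen stock. Rats given intratibial 5% sodium morrhuate then about 5 × 10^5 CFU. Single IV bolus in saline, at the stated time relative to infection. Sacrificed 24 h post-infection. Tibiae milled and plated; mean log CFU/g bone ± SD. Detection limit 2 log CFU/g. Dunnett's test vs untreated, P<0.05.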

The test system of data set [6] is Staphylococcus aureus. Description: Protective effect against Staphylococcus aureus ATCC 13709-induced bone infection in CD rat at 24 mg/kg, iv administered as single dose 1 day before bacterial challenge. On the set-up: dose 24 mg/kg. Type of data set: functional, organism-based. The method in brief:
as §2

The subject of data set [7] is Staphylococcus aureus. The experiment in a line: Protective effect against Staphylococcus aureus ATCC 13709-induced bone infection in CD rat at 42 mg/kg, iv administered as single dose 2 days before bacterial challenge. On the set-up: dose 42 mg/kg. Type of data set: functional, organism-based. Summed up: as §2
Data set [8] relates to Staphylococcus aureus. The experiment in a line: Protective effect against Staphylococcus aureus ATCC 13709-induced bone infection in CD rat at 20.8 mg/kg, iv administered as single dose 1 day before bacterial challenge. Type of data set: functional, organism-based. On the set-up: dose 20.8 mg/kg. The method in brief: as §2
Data set [9] deals with Staphylococcus aureus. Description: Protective effect against Staphylococcus aureus ATCC 13709-induced bone infection in CD rat at 10 mg/kg, iv administered as single dose 1 hr after bacterial challenge. The class given is functional, organism-based. On the set-up: dose 10 mg/kg. The method in brief:
as §2

As to `O=C(O)c1cn(C2CC2)c2cc(N3CCN(CC(P(=O)(O)O)P(=O)(O)O)CC3)c(F)cc2c1=O`, the MIC against Staphylococcus aureus [1] was above 4 µg/mL. In addition, the Activity in the data set with Bone was found to be 99.6%; in [2] it was 0.01%; in the data set with Serum [3], 0.01%; with Serum [4] it was 0.01%.
`COc1c(N2C[C@@H]3CCCN(CC(P(=O)(O)O)P(=O)(O)O)[C@@H]3C2)c(F)cc2c(=O)c(C(=O)O)cn(C3CC3)c12` came in with a minimum inhibitory concentration (MIC) against Staphylococcus aureus [1] above 4 µg/mL. Also, the Activity with Bone was found to be 92.2%; in [2] it was 0.01%; in the data set on Serum [3], 0.01%; with Serum [4], 0.01%.
As to `COc1c(N2CCN(C(=O)CC(P(=O)(O)O)P(=O)(O)O)C(C)C2)c(F)cc2c(=O)c(C(=O)O)cn(C3CC3)c12` (configuration not stated), the minimal inhibitory concentration (MIC) against Staphylococcus aureus [1] is above 4 µg/mL. Further, the Activity in the data set with Bone is 98.2%; in data set [2], 0.01%; with Serum [3] it was 0.01%; in the data set on Serum [4], 0.01%.
In the data set on Staphylococcus aureus [1], `COc1c(N2CCN(C(=O)OC(C)OC(=O)CCCC(P(=O)(O)O)P(=O)(O)O)C(C)C2)c(F)cc2c(=O)c(C(=O)O)cn(C3CC3)c12` (configuration not stated) displayed an MIC above 4 µg/mL. Further, the Activity with Bone is 88.4%; in [2] it was 0.7%; with Serum [3], 0.7%; in the data set with Serum [4] it was 0.9%.
As to `COc1c(N2CCNC(C)C2)c(F)cc2c(=O)c(C(=O)O)cn(C3CC3)c12` (configuration not stated) [GATIFLOXACIN], in the data set on Staphylococcus aureus [1], the minimum inhibitory concentration (MIC) is 0.06 µg/mL (≈ 0.16 µM). In the data set on Bone, the Activity was determined as 0.01%. Further, the outcome in the data set on Staphylococcus aureus [5] was inactive.
In the data set with Staphylococcus aureus [1], `COc1c(N2CCN(C(=O)OC(C)OC(=O)CCCC(=O)NC(P(=O)(O)O)P(=O)(O)O)C(C)C2)c(F)cc2c(=O)c(C(=O)O)cn(C3CC3)c12` (configuration not stated) displayed an MIC above 4 µg/mL. The Activity was 94.3% in the data set on Bone, 1.5% in data set [2], 1.8% in the data set on Serum [3] and 2.4% with Serum [4].
Take `COc1c(N2CCN(Cc3oc(=O)oc3-c3ccc(P(=O)(O)CP(=O)(O)O)cc3)C(C)C2)c(F)cc2c(=O)c(C(=O)O)cn(C3CC3)c12` (configuration not stated): the MIC in the data set with Staphylococcus aureus [1] was below 0.12 µg/mL. The Activity in the data set with Bone was found to be 63.7%; in [2] it was 7.5%; in the data set on Serum [3] it was 30%; in the data set with Serum [4], 22.8%.
As for `COc1c(N2CCN(C(=O)CC(C)(C)c3cc(P(=O)(O)CP(=O)(O)O)ccc3OC(=O)C(C)C)C(C)C2)c(F)cc2c(=O)c(C(=O)O)cn(C3CC3)c12` (configuration not stated), in the data set on Staphylococcus aureus [1], the minimum inhibitory concentration (MIC) was above 4 µg/mL. For the same compound, the Activity in the data set with Bone is 76%; in data set [2], 0.8%; in the data set on Serum [3], 6.1%; in the data set with Serum [4] it was 3.6%.
Turning to `COc1c(N2CCN(C(=O)CC(C)(C)c3cc(P(=O)(O)CP(=O)(O)O)ccc3OC(C)=O)C(C)C2)c(F)cc2c(=O)c(C(=O)O)cn(C3CC3)c12` (configuration not stated), the MIC in the data set with Staphylococcus aureus [1] was above 4 µg/mL. The Activity in the data set with Bone amounted to 36.6%; in [2] it was 5.4%; in the data set on Serum [3] it was 6.2%; in the data set with Serum [4], 3.7%.
`COc1c(N2C[C@@H]3CCCN(C(=O)CC(P(=O)(O)O)P(=O)(O)O)[C@@H]3C2)c(F)cc2c(=O)c(C(=O)O)cn(C3CC3)c12` registered an MIC with Staphylococcus aureus [1] above 4 µg/mL. Further, the Activity in the data set on Bone is 99.9%; in data set [2], 0.01%; in the data set with Serum [3], 0.01%; in the data set on Serum [4], 0.01%. The result with Staphylococcus aureus [6] was inactive.
Consider `O=C(O)c1cn(C2CC2)c2cc(N3CCNCC3)c(F)cc2c1=O` [CIPROFLOXACIN], for which the Activity in the data set with Bone stood at 0.01%.
For the compound `COc1c(N2C[C@@H]3CCCN(C(=O)OC(C)OC(=O)CCCC(=O)NC(P(=O)(O)O)P(=O)(O)O)[C@@H]3C2)c(F)cc2c(=O)c(C(=O)O)cn(C3CC3)c12` (some centres not stated), in the data set on Staphylococcus aureus [1], the MIC was above 4 µg/mL. Further, the Activity in the data set with Bone was determined as 93.9%; in data set [2] it was 1.2%; with Serum [3], 1.4%; in the data set on Serum [4], 1.8%.
In the case of `COc1c(N2CCN(C(=O)OCOC(=O)CCC(P(=O)(O)O)P(=O)(O)O)C(C)C2)c(F)cc2c(=O)c(C(=O)O)cn(C3CC3)c12` (configuration not stated), in the data set with Staphylococcus aureus [1], the MIC amounted to 0.5 µg/mL (≈ 0.736 µM). The Activity with Bone is 86.4%; in [2], 13.4%; with Serum [3], 25.4%; in the data set with Serum [4] it was 21.2%. For the same compound, the result with Staphylococcus aureus [7] was Active.
On to `COc1c(N2CCN(CCC(=O)c3ccc(OCCCC(P(=O)(O)O)P(=O)(O)O)cc3)C(C)C2)c(F)cc2c(=O)c(C(=O)O)cn(C3CC3)c12` (configuration not stated), for which the lowest concentration to inhibit growth in the data set on Staphylococcus aureus [1] (MIC) was 0.12 µg/mL (≈ 0.162 µM). Also, the Activity with Bone came out at 94.7%; in [2] it was 2.3%; in the data set on Serum [3], 4.2%; in the data set on Serum [4] it was 4.3%. For the same compound, the outcome with Staphylococcus aureus [8] was Active.
Take `COc1c(N2CCN(C(=O)CC(C)(C)c3cc(P(=O)(O)CP(=O)(O)O)ccc3OP(=O)(O)O)C(C)C2)c(F)cc2c(=O)c(C(=O)O)cn(C3CC3)c12` (configuration not stated): the MIC against Staphylococcus aureus [1] was above 4 µg/mL. For the same compound, the Activity in the data set with Bone worked out at 0.01%.
Turning to `COc1c(N2C[C@@H]3CCCN[C@@H]3C2)c(F)cc2c(=O)c(C(=O)O)cn(C3CC3)c12` [MOXIFLOXACIN], 0.03 µg/mL (≈ 0.0747 µM) was the least that counted as inhibitory in the data set on Staphylococcus aureus [1] (MIC). Also, the Activity with Bone is 0.01%. Also, the outcome with Staphylococcus aureus [9] was Active.

The term MIC denotes the lowest concentration that inhibits growth of the organism.
